Glyco luc inh: increase of ERlucT glycosylation luciferase signal, primary screen, N-linked glycosylation inhibitor project, D54 ERlucT cells, luminescence, set 2; 360,000 tested, 0.23% active; AID 588692, 2011; reporter increase, % at 12.5 µM; D54 ERlucT glycosylation luciferase reporter, 24 h; percent of 100 nM tunicamycin response;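 active = mean luciferase reporter signal, scaled so untreated is 0 and the glycosylation-blocking control 100, at or above a set limit in every replicate; inconclusive = mean reaches the limit but not every replicate does; inactive = mean below the limit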;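 note: luciferase carries N-glycosylation sites so blocking glycosylation raises the light; 0% = median of neutral control wells and 100% = median of 100 nM tunicamycin wells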
RAD54 branch: inhibitors of human RAD54 branch migration, primary screen, biochemical, fluorescence, single point; inhibition, % at 10.4 µM; DNA repair and recombination protein RAD54-like (Homo sapiens), Q92698; 360,000 tested, 0.14% active; RAD54 Holliday junction branch migration, FAM/BHQ fluorescence;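 active = mean normalized replicate activity at least 40 and at least half of replicates scoring 40 or more; inconclusive = only one of the two criteria met; inactive = mean below 40 and under half of replicates reaching 40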;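 note: 0% = median of neutral control wells and 100% = median of positive control wells; inhibitors cause a drop in the FAM fluorescence signal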
MLL AF4-AF9 inh: inhibitors of AF4 peptide binding to AF9, primary screen, biochemical, AlphaScreen, biotin-AF4 peptide, FLAG-AF9, single point; Protein AF-9 (Homo sapiens), P42568; inhibition, % at 10 µM; 350,000 tested, 0.47% active;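 active = every replicate reaching a set inhibition limit, whatever the replicate mean, cut at about 25% in these data; inconclusive = mean inhibition reaches that limit but some replicates miss it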;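 note: 0% = plate neutral control median and 100% = total signal loss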
Target sequence (P42568 whole entry, looked up): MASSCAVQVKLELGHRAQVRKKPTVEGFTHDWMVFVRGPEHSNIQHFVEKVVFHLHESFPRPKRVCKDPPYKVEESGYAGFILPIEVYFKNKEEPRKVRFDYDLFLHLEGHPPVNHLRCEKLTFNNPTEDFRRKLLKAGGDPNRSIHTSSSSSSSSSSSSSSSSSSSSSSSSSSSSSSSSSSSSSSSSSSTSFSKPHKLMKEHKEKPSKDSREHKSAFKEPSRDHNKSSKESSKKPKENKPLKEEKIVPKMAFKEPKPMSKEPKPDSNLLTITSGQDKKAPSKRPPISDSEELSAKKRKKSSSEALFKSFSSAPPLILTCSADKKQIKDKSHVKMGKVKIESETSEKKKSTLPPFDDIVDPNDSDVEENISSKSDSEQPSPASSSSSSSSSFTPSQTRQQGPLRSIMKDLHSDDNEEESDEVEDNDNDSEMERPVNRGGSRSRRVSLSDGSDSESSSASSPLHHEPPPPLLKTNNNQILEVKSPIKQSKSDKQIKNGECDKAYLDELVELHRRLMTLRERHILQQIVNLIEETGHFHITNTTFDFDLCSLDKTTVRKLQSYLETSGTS
FN deposit inh: inhibitors of fibronectin matrix deposition, primary screen, AH1F cells, Alexa488-fibronectin fluorescence, plate reader; AH1F fibroblasts, overnight; inhibition, % at 12.6 µM; 350,000 tested, 0.086% active; AID 743247, 2014;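 active = mean inhibition across replicates of 30% or more, regardless of how many single replicates reach that level; inconclusive = mean under 30% yet at least half of replicates reach 30%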;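 note: positive control wells lacked labelled fibronectin entirely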
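Assay system: AH1F fibroblasts / Quantity: 10000 cells per well / Medium: DMEM plus 2% serum, read in PBS / Reagent: labelled fibronectin 24 nM / Dosing: single dose, pinned / Times: 1 h cell attachment, overnight exposure to compound and label / Signal: fluorescence, ex 485 nm, em 525 nm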
NSD2 inh: NSD2 histone methyltransferase inhibitors, primary screen, biochemical, AlphaScreen, single concentration, set 2 | NSD2 peptide methylation, 120 min | inhibition, % at 12.5 µM | 310,000 tested, 0.54% active; in the data active = inhibition above about 50%
RAD52 inh: RAD52 DNA annealing inhibitors, primary screen, biochemical, FRET, single point, set 2. 360,000 tested, 0.46% active. recombinant RAD52 DNA annealing, FRET fluorescence. inhibition, % at 18.7 µM. AID 651710, 2012;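 active = every replicate showing at least 50% inhibition; inconclusive = mean inhibition at least 50% but not in every replicate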
* = called active by the depositor. Most compounds without a hit are left out; they make up all but 1.2% or so of the library.

Results for C[C@@H]1CN([C@H](C)CO)C(=O)c2ccccc2-c2ccccc2CO[C@@H]1CN(C)Cc1ccc2c(c1)OCCN2C ?
FN deposit inh: 15.3

Results for C[C@@H]1CN([C@H](C)CO)C(=O)c2cc(NC(=O)Nc3ccccc3)ccc2O[C@H]1CN(C)Cc1ccccc1 ?
RAD54 branch: 13.7; MLL AF4-AF9 inh: -5.4; FN deposit inh: -1.6; RAD52 inh: 15.0

Results for Cc1noc(C)c1NC(=O)N(C)C[C@H]1Oc2ccc(NC(=O)Cc3ccccc3)cc2CC(=O)N([C@@H](C)CO)C[C@@H]1C ?
RAD54 branch: -7.6; MLL AF4-AF9 inh: -1.6; FN deposit inh: -3.9; RAD52 inh: 77.3*

What do the screens show for `Cc1[nH]c(=O)[nH]c1C(=O)CCCCC(=O)OCC(=O)Nc1ccccn1`?
Glyco luc inh: 1.8; NSD2 inh: 142.2*

How did NC[C@@H]1O[C@H](C23CC4CC(CC(C4)C2)C3)Cc2c1ccc(O)c2O do in these assays?
Glyco luc inh: -7.0; RAD54 branch: 9.4; MLL AF4-AF9 inh: 46.6*; FN deposit inh: -10.9; RAD52 inh: 41.1

How did CCN1CCN(c2ccc(S(=O)(=O)N3CCCCC3)cc2NC(=O)c2ccc([N+](=O)[O-])s2)CC1 do in these assays?
Glyco luc inh: -16.8; RAD54 branch: 4.8; MLL AF4-AF9 inh: 28.8*; FN deposit inh: -3.3; NSD2 inh: 0.3; RAD52 inh: 14.6

What do the screens show for `CC1CCCCC1NC(=O)Cn1nc(-c2ccccc2)ccc1=O` (centres undefined)?
Glyco luc inh: -0.7; MLL AF4-AF9 inh: 26.9*; NSD2 inh: -1.7; RAD52 inh: -4.1

What do the screens show for `COc1ccc(NC(=O)Nc2cccc3c2O[C@@H](CN(C)Cc2ccc(C(F)(F)F)cc2)[C@@H](C)CN([C@@H](C)CO)C3=O)cc1`?
RAD54 branch: -4.2; MLL AF4-AF9 inh: 2.7; RAD52 inh: 87.3*

How did O=C(Nc1cc(Cl)cc(Cl)c1)N[C@@H]1CC[C@@H](CCNS(=O)(=O)c2cccc(F)c2)O[C@H]1CO do in these assays?
RAD54 branch: 0.6; MLL AF4-AF9 inh: -0.6; FN deposit inh: -2.5; RAD52 inh: 3.3

Results for COc1cccc(OC)c1C(=O)Oc1ccc2c(C)cc(=O)oc2c1 ?
NSD2 inh: 4.0

How did COc1ccc(OC)c(S(=O)(=O)Nc2ccc3c(c2)n(C)c(=O)n3C)c1 do in these assays?
Glyco luc inh: 28.2*; RAD54 branch: -5.3; MLL AF4-AF9 inh: -0.6; FN deposit inh: 2.9; NSD2 inh: 2.2; RAD52 inh: -12.4

What do the screens show for `C[C@H]1CN([C@@H](C)CO)C(=O)Cc2cc(N(C)C)ccc2O[C@H]1CN(C)Cc1ccc(-c2ccccc2)cc1`?
RAD54 branch: 3.8; MLL AF4-AF9 inh: 44.2*; FN deposit inh: -0.8; RAD52 inh: 0.7

Results for CC1Oc2ccccc2N(CC(=O)N2CCCCC2)C1=O (centres undefined) ?
Glyco luc inh: -0.4; RAD54 branch: -1.9; MLL AF4-AF9 inh: 30.4*; FN deposit inh: 3.0; NSD2 inh: -8.4; RAD52 inh: 0.1

Results for CCn1nc([N+](=O)[O-])c(C(C#N)c2nc3cc(C(F)(F)F)ccc3s2)c(Cl)c1=O (centres undefined) ?
Glyco luc inh: -5.4; RAD54 branch: 11.5; FN deposit inh: -0.4; NSD2 inh: 53.5*

Results for CCN1CCN(c2cc(C)c3cc(NC(=S)N(C)Cc4ccccc4)ccc3n2)CC1 ?
Glyco luc inh: -2.6; RAD54 branch: 17.8; MLL AF4-AF9 inh: 16.5; FN deposit inh: 12.7; NSD2 inh: 18.2; RAD52 inh: 23.1

How did O=C(c1ccccc1)c1ccccc1N1C(=O)C=CC1=O do in these assays?
Glyco luc inh: -11.2; MLL AF4-AF9 inh: 5.5; FN deposit inh: 57.8*; NSD2 inh: 2.8; RAD52 inh: -14.2

From PubChem BioAssay
